Test results: ChEMBL document CHEMBL2331439 (J Med Chem, 2013)

Key:
[1] = biological target: Tyrosine-protein kinase Lck (Homo sapiens) (UniProt P06239); assay: Inhibition of recombinant LCK (unknown origin) at 5 uM by FRET-based Z'-LYTE assay
How it was run: (§1)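 Single-point panel screen at 5 μM in duplicate. ATP is at the apparent Km of each kinase, and the Z'-LYTE FRET peptide substrate is used. Each point has two control wells: a protease control for interference with development and a fluorescence control for interference with the FRET read-out. Values above 100% are treated as maximal inhibition and values below 0% as none.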

[2] = biological target: RAC-alpha serine/threonine-protein kinase (Homo sapiens, UniProt P31749); assay: Inhibition of recombinant AKT1 (unknown origin) at 5 uM by FRET-based Z'-LYTE assay; how it was run: as §1
[3] = biological target: Casein kinase I isoform gamma-2 (Homo sapiens) (UniProt P78368); assay: Inhibition of recombinant CSNK1G2 (unknown origin) at 5 uM by FRET-based Z'-LYTE assay; how it was run: as §1
[4] = biological target: Mitogen-activated protein kinase 1 (Homo sapiens, UniProt P28482); assay: Inhibition of recombinant ERK2 (unknown origin) by FRET-based Z'-LYTE assay
[5] = biological target: Interleukin-1 receptor-associated kinase 4 (Homo sapiens) (UniProt Q9NWZ3); assay: Inhibition of recombinant IRAK4 (unknown origin) at 5 uM by FRET-based Z'-LYTE assay; how it was run: as §1
[6] = biological target: T1, Ribosomal protein S6 kinase beta-1 (Homo sapiens, UniProt P23443); assay: Inhibition of recombinant RPS6KB1 (unknown origin) at 5 uM by FRET-based Z'-LYTE assay
How it was run: (§2)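 Z'-LYTE FRET peptide (coumarin/fluorescein) phosphorylation was followed by protease development. Wells included a protease control for interference with development and a fluorescence control for interference with the FRET read. Values above 100% or below 0% were treated as maximal or no inhibition.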

[7] = biological target: T1, Ribosomal protein S6 kinase beta-1; assay: Inhibition of recombinant RPS6K1 (unknown origin) by FRET-based Z'-LYTE assay
[8] = biological target: Phosphatidylinositol 4,5-bisphosphate 3-kinase catalytic subunit gamma isoform (Homo sapiens) (UniProt P48736); assay: Inhibition of recombinant PIK3CG (unknown origin) at 5 uM after 1 hr by FRET-based adapta assay
How it was run: (§3)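 After inhibitor and all reaction components are added, the reaction runs for 1 h. ADP formed by the kinase displaces an antibody-tracer complex, so reduced ADP gives a high TR-FRET signal. Inhibition is calculated against a control.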

[9] = biological target: Phosphorylase b kinase gamma catalytic chain, liver/testis isoform (Homo sapiens) (UniProt P15735); assay: Inhibition of recombinant PHKG2 (unknown origin) at 5 uM by FRET-based Z'-LYTE assay; how it was run: as §1
[10] = biological target: cAMP-dependent protein kinase catalytic subunit alpha (Homo sapiens) (UniProt P17612); assay: Inhibition of recombinant PRKACA (unknown origin) at 5 uM by FRET-based Z'-LYTE assay; how it was run: as §1
[11] = biological target: Epidermal growth factor receptor (Homo sapiens) (UniProt P00533); assay: Inhibition of recombinant EGFR (unknown origin) at 5 uM by FRET-based Z'-LYTE assay; how it was run: as §1
[12] = biological target: AMP-activated protein kinase (AMPK) alpha-1/beta-1/gamma-1 (Homo sapiens) (UniProt P54619+Q9Y478+Q13131); assay: Inhibition of recombinant AMPK A1/B1/G1 (unknown origin) at 5 uM by FRET-based Z'-LYTE assay; format: protein-complex assay; how it was run: as §1
[13] = biological target: CDK9/cyclin T1 (Homo sapiens) (UniProt O60563+P50750); assay: Inhibition of recombinant CDK9/cyclin T1 (unknown origin) at 5 uM after 1 hr by FRET-based adapta assay; format: protein-complex assay; how it was run: as §3
[14] = biological target: Protein kinase C beta type (Homo sapiens) (UniProt P05771); assay: Inhibition of recombinant PRKCB1 (unknown origin) at 5 uM by FRET-based Z'-LYTE assay; how it was run: as §2
[15] = biological target: MAP kinase-activated protein kinase 2 (Homo sapiens, UniProt P49137); assay: Inhibition of recombinant MAPKAPK2 (unknown origin) by FRET-based Z'-LYTE assay
[16] = biological target: Mitogen-activated protein kinase 14 (Homo sapiens, UniProt Q16539); assay: Inhibition of recombinant MAPK14 (unknown origin) at 5 uM by cascade reaction assay
[17] = biological target: Cyclin-dependent kinase 1/cyclin B1 (Homo sapiens) (UniProt P06493+P14635); assay: Inhibition of recombinant CDK1/cyclin B (unknown origin) at 5 uM by FRET-based Z'-LYTE assay; format: protein-complex assay; how it was run: as §1
[18] = biological target: Dual specificity tyrosine-phosphorylation-regulated kinase 3 (Homo sapiens) (UniProt O43781); assay: Inhibition of recombinant DYRK3 (unknown origin) at 5 uM by FRET-based Z'-LYTE assay; how it was run: as §1
[19] = biological target: Insulin receptor (Homo sapiens) (UniProt P06213); assay: Inhibition of recombinant INSR (unknown origin) at 5 uM by FRET-based Z'-LYTE assay; how it was run: as §1
[20] = biological target: Cyclin-dependent kinase 7/ cyclin H (Homo sapiens) (UniProt P51946+P50613); assay: Inhibition of recombinant CDK7/cyclin H/MNAT1 (unknown origin) at 5 uM after 1 hr by FRET-based adapta assay; format: protein-complex assay; how it was run: as §3
[21] = biological target: Ribosomal protein S6 kinase alpha-3 (Homo sapiens) (UniProt P51812); assay: Inhibition of recombinant RPS6KA3 (unknown origin) at 5 uM by FRET-based Z'-LYTE assay; how it was run: as §2
[22] = biological target: Serine/threonine-protein kinase PLK1 (Homo sapiens) (UniProt P53350); assay: Inhibition of recombinant PLK1 (unknown origin) at 5 uM by FRET-based Z'-LYTE assay; how it was run: as §1
[23] = biological target: Inhibitor of nuclear factor kappa-B kinase subunit epsilon (Homo sapiens) (UniProt Q14164); assay: Inhibition of recombinant IKBKE (unknown origin) at 5 uM by FRET-based Z'-LYTE assay; how it was run: as §1
[24] = biological target: Casein kinase II subunit alpha (Homo sapiens) (UniProt P68400); assay: Inhibition of recombinant CSNK2A1 (unknown origin) at 5 uM by FRET-based Z'-LYTE assay; how it was run: as §1
[25] = biological target: Mitogen-activated protein kinase kinase kinase kinase 4 (Homo sapiens) (UniProt O95819); assay: Inhibition of recombinant MAP4K4 (unknown origin) at 5 uM by FRET-based Z'-LYTE assay; how it was run: as §1
[26] = biological target: Dual specificity mitogen-activated protein kinase kinase 1 (Homo sapiens, UniProt Q02750); assay: Inhibition of recombinant MEK1 (unknown origin) by cascade reaction assay
[27] = biological target: Mast/stem cell growth factor receptor Kit (Homo sapiens) (UniProt P10721); assay: Inhibition of recombinant KIT (unknown origin) at 5 uM by FRET-based Z'-LYTE assay; how it was run: as §1
[28] = biological target: RAC-beta serine/threonine-protein kinase (Homo sapiens, UniProt P31751); assay: Inhibition of recombinant AKT2 (unknown origin) by FRET-based Z'-LYTE assay
[29] = biological target: Vascular endothelial growth factor receptor 2 (Homo sapiens, UniProt P35968); settings: 5 uM
[30] = biological target: Tyrosine-protein kinase SYK (Homo sapiens) (UniProt P43405); assay: Inhibition of recombinant SYK (unknown origin) at 5 uM by FRET-based Z'-LYTE assay; how it was run: as §2

Chain of Mitogen-activated protein kinase kinase kinase kinase 4 (Homo sapiens) (O95819 2-1239 limits assumed): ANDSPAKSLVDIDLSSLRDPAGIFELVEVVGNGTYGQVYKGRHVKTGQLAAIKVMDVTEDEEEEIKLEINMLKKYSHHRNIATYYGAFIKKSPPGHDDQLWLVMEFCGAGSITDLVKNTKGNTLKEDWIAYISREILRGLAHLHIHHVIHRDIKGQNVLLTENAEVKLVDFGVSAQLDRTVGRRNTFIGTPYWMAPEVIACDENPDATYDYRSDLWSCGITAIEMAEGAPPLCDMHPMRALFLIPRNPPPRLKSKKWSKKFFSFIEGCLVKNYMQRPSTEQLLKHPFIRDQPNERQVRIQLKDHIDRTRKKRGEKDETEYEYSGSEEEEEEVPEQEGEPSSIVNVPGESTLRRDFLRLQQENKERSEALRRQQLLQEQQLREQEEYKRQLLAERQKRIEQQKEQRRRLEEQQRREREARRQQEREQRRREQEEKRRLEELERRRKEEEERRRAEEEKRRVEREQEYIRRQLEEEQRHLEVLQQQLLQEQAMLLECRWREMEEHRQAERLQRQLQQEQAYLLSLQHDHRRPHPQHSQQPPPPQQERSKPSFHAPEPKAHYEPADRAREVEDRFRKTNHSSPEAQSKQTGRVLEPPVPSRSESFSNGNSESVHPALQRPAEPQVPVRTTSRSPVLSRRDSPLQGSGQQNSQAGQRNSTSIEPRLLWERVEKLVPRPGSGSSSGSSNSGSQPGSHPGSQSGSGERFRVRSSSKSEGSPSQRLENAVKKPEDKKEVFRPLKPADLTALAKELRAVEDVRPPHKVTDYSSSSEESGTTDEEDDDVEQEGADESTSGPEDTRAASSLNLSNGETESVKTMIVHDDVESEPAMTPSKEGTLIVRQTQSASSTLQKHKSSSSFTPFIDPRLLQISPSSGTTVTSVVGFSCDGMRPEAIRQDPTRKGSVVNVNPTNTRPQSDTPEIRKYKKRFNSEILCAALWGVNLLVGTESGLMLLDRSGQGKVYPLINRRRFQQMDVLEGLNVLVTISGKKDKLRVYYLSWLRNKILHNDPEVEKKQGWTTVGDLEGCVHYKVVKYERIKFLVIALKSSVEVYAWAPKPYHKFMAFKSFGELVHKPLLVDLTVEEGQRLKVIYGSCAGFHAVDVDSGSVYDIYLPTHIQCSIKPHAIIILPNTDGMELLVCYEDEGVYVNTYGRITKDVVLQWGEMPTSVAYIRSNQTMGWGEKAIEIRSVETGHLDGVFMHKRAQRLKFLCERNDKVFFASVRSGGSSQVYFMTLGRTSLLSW
Chain of Casein kinase II subunit alpha (Homo sapiens) (P68400 whole entry, looked up): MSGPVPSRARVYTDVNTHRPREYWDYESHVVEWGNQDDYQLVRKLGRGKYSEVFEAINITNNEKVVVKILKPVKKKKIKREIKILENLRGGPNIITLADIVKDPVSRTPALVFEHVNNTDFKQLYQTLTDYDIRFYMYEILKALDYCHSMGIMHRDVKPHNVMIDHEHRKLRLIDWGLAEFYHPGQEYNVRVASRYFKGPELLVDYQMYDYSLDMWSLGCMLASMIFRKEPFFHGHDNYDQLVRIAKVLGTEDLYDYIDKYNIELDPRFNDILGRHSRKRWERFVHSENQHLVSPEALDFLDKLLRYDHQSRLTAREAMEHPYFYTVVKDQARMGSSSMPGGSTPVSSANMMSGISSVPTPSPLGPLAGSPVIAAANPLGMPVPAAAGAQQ
Chain of Protein kinase C beta type (Homo sapiens) (P05771 2-671 limits assumed): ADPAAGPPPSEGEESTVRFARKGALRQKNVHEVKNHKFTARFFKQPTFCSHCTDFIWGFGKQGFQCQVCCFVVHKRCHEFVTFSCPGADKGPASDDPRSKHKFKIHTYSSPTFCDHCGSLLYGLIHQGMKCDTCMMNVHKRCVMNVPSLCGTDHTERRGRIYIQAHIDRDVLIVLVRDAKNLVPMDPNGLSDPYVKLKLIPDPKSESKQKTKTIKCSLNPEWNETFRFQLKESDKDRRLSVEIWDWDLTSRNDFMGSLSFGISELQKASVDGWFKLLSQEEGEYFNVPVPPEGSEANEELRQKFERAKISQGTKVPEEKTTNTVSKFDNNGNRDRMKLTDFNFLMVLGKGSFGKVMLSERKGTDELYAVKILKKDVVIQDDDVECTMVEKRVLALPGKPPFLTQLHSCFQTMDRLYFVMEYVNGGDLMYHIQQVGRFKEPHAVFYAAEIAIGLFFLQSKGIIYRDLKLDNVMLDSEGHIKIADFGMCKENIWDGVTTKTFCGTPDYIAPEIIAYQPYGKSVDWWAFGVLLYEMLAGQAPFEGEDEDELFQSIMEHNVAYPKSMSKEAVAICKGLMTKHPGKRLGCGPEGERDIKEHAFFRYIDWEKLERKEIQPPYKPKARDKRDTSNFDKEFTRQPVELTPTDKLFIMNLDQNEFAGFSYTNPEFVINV
Chain of Insulin receptor (Homo sapiens) (P06213 28-758 limits assumed): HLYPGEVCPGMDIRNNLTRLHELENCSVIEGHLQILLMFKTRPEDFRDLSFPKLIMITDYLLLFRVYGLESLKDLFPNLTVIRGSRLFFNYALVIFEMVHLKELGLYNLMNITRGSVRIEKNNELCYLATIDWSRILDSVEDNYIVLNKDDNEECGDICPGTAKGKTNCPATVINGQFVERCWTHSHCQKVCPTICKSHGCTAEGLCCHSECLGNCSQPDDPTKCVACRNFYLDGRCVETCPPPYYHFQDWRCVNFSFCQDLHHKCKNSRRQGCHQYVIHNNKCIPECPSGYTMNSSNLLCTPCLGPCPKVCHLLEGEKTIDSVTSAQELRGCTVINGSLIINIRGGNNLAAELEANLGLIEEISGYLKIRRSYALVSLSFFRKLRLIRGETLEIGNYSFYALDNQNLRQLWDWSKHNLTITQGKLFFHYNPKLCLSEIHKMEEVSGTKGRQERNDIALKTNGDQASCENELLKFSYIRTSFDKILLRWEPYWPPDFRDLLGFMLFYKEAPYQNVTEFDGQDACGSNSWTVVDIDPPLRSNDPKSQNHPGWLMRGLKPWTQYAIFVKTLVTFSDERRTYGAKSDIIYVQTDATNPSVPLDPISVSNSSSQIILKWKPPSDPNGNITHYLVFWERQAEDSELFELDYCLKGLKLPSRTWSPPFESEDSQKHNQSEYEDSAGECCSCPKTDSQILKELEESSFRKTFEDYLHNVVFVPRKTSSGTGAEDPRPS
Chain of Insulin receptor (Homo sapiens) (P06213 763-1382 limits assumed): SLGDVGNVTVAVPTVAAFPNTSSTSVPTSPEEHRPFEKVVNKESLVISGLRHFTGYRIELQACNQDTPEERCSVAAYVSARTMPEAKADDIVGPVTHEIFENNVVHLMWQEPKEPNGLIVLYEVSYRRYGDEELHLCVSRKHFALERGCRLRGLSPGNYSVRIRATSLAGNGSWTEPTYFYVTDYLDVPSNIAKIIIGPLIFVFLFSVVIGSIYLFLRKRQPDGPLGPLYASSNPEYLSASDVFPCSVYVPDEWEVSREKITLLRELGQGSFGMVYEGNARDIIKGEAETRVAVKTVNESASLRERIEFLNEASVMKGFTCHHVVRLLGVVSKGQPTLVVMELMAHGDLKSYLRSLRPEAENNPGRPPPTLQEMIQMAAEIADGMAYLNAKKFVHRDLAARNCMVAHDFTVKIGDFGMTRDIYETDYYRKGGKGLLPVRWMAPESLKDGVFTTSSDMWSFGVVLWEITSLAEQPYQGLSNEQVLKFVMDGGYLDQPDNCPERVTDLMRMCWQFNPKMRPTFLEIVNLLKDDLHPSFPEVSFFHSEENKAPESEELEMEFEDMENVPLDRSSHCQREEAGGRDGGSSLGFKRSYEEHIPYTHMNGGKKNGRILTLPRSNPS
Chain of Interleukin-1 receptor-associated kinase 4 (Homo sapiens) (Q9NWZ3 whole entry): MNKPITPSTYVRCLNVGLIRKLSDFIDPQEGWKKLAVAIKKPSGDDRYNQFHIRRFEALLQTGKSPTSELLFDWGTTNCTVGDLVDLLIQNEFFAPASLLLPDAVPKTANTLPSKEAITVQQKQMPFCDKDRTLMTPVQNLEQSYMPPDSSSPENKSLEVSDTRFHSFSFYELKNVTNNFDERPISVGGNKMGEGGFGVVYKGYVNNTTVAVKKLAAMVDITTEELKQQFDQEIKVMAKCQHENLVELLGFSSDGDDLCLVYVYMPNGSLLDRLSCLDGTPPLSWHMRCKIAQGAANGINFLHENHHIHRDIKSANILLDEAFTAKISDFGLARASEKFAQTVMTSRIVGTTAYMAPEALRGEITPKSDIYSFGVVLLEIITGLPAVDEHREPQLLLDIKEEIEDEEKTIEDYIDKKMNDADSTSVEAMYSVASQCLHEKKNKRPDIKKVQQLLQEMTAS
Chain of Ribosomal protein S6 kinase alpha-3 (Homo sapiens) (P51812 whole entry): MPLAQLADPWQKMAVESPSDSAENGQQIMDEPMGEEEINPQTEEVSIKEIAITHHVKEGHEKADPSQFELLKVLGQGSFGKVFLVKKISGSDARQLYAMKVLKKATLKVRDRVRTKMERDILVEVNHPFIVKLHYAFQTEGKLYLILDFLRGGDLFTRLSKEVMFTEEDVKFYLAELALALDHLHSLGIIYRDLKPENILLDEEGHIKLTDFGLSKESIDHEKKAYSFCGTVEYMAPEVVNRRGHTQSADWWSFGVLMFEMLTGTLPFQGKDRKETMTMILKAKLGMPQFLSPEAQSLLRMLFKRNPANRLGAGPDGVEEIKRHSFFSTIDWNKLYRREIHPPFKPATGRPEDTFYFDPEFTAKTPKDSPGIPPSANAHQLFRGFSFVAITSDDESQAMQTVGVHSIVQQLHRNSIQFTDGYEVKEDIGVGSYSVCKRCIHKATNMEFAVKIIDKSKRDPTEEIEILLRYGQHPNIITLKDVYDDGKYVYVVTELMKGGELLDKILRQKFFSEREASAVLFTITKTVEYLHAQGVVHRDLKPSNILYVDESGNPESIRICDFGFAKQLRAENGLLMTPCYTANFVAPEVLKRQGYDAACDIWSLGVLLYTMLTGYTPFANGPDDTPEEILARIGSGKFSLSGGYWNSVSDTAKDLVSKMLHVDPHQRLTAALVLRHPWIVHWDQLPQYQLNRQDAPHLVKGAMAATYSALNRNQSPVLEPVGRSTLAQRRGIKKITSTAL

O=C1/C(=C/c2ccccn2)CNC/C1=C\c1ccccn1
inhibition [1]: 13%
inhibition [2]: 107%
inhibition [3]: 12%
IC50 [4]: 4 µM
inhibition [5]: 5%
inhibition [6]: 101%
IC50 [7]: 1.4 µM
inhibition [8]: 34%
inhibition [9]: 37%
inhibition [10]: 11%
inhibition [11]: -9%
inhibition [12]: 95%
inhibition [13]: 26%
inhibition [14]: 91%
IC50 [15]: 6.7 µM
inhibition [16]: 104%
inhibition [17]: 24%
inhibition [18]: 48%
inhibition [19]: 15%
inhibition [20]: 3%
inhibition [21]: 77%
inhibition [22]: -9%
inhibition [23]: 15%
inhibition [24]: 5%
inhibition [25]: 72%
IC50 [26]: 1.1 µM
inhibition [27]: 2%
IC50 [28]: 0.02 µM
inhibition [29]: 89%
inhibition [30]: 45%
